Experimental data from ChEMBL document CHEMBL5678808, “Human target validation of phosphoinositide 3-kinase (PI3K)β: effects on platelets and insulin sensitivity, using AZD6482 a novel PI3Kβ inhibitor” (J Thromb Haemost, 2012).

Key:
[1] = biological target: Serine/threonine-protein kinase mTOR (Homo sapiens, UniProt P42345); assay: Inhibition of mTOR (unknown origin)
[2] = biological target: Tyrosine-protein kinase CSK (Homo sapiens, UniProt P41240); assay: Inhibition of human CSK
[3] = biological target: Epidermal growth factor receptor (Homo sapiens, UniProt P00533); assay: Inhibition of human EGFR
[4] = biological target: Fibroblast growth factor receptor 1 (Homo sapiens, UniProt P11362); assay: Inhibition of human FGFR1
Focal adhesion kinase 1 = Focal adhesion kinase 1 (Homo sapiens, UniProt Q05397); assay: Inhibition of human FAK
[5] = biological target: Serine/threonine-protein kinase Chk1 (Homo sapiens, UniProt O14757); assay: Inhibition of human CHK1
[6] = biological target: Mitogen-activated protein kinase 14 (Homo sapiens, UniProt Q16539); assay: Inhibition of human p38a
[7] = biological target: Cyclin-dependent kinase 2/cyclin E1 (Homo sapiens, UniProt P24941); assay: Inhibition of human CDK2/Cyclin E; type: protein-complex assay
[8] = biological target: Serine/threonine-protein kinase PAK 5 (Homo sapiens) (UniProt Q9P286); assay: Inhibition of human PAK5 at 10 uM relative to control
Rattus norvegicus [9] = species: Rattus norvegicus; assay: Inhibition of rat AMPK at 10 uM relative to control
Homo sapiens = species: Homo sapiens; assay: Inhibition of human CDK2/Cyclin A at 10 uM relative to control
[10] = biological target: Proto-oncogene tyrosine-protein kinase LCK (Mus musculus) (UniProt P06240); assay: Inhibition of mouse LCK at 10 uM relative to control
[11] = biological target: Dual specificity mitogen-activated protein kinase kinase 1 (Homo sapiens) (UniProt Q02750); assay: Inhibition of mitogen activated protein kinase kinase 1 (unknown origin) at 10 uM relative to control
[12] = biological target: Protein kinase C alpha type (Homo sapiens) (UniProt P17252); assay: Inhibition of human PKCa at 10 uM relative to control
[13] = biological target: Dual specificity tyrosine-phosphorylation-regulated kinase 1A (Rattus norvegicus) (UniProt Q63470); assay: Inhibition of rat DYRK1A at 10 uM relative to control
[14] = biological target: Serine/threonine-protein kinase Sgk1 (Homo sapiens) (UniProt O00141); assay: Inhibition of human SGK at 10 uM relative to control
[15] = biological target: Mitogen-activated protein kinase 9 (Homo sapiens) (UniProt P45984); assay: Inhibition of human MAPK9 at 10 uM relative to control
[16] = biological target: Serine/threonine-protein kinase PAK 2 (Homo sapiens) (UniProt Q13177); assay: Inhibition of human PAK2 at 10 uM relative to control
[17] = biological target: Protein kinase C zeta type (Homo sapiens) (UniProt Q05513); assay: Inhibition of human PKCz at 10 uM relative to control
[18] = biological target: Serine/threonine-protein kinase pim-3 (Homo sapiens) (UniProt Q86V86); assay: Inhibition of human PIM3 at 10 uM relative to control
[19] = biological target: Serine/threonine-protein kinase BRSK2 (Homo sapiens) (UniProt Q8IWQ3); assay: Inhibition of human BRSK2 at 10 uM relative to control
[20] = biological target: Homeodomain-interacting protein kinase 3 (Homo sapiens) (UniProt Q9H422); assay: Inhibition of human HIPK3 at 10 uM relative to control
[21] = biological target: Maternal embryonic leucine zipper kinase (Homo sapiens) (UniProt Q14680); assay: Inhibition of human MELK at 10 uM relative to control
[22] = Protein binding in dog plasma assessed as unbound fraction; type: ADME, cell-free, Canis lupus familiaris
Rattus norvegicus [23] = assay: Insulin sensitizing activity in Sprague-Dawley rat hyperinsulinemic-euglycemic glucose clamp model assessed as glucose infusion rate required to maintain euglycemia during infusion of human insulin at 6000 ug/kg/min, iv for 2 mins followed by 300 ug/kg/min, iv for 28 mins measured during clamp 2 (reference value: 138 +/- 4 umol/min/kg); type: functional; settings: time 30 min, 0.5 h
Outline: (§1)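 Anesthetized rats; hyperinsulinemic–euglycemic clamp with human insulin infused. A baseline clamp (Clamp1) was followed by a second clamp (Clamp2) with vehicle or drug i.v. The drug was given as a low dose (1000 μg kg−1 + 50 μg kg min−1) or a high dose (6000 μg kg−1 + 300 μg kg min−1). Steady-state glucose infusion rate for euglycemia was recorded, with plasma glucose, human insulin and total insulin; mean ± SEM, n = 4–5/group.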

Rattus norvegicus [24] = assay: Insulin sensitizing activity in Sprague-Dawley rat hyperinsulinemic-euglycemic glucose clamp model assessed as basal glucose level during infusion of human insulin at 1000 ug/kg/min, iv for 2 mins followed by 50 ug/kg/min, iv for 28 mins by colorimetry (reference value: 8.1 +/- 0.7 mM); type: functional; settings: time 30 min, 0.5 h; outline: as §1
Rattus norvegicus [25] = assay: Insulin sensitizing activity in Sprague-Dawley rat hyperinsulinemic-euglycemic glucose clamp model assessed as glucose level during infusion of human insulin at 1000 ug/kg/min, iv for 2 mins followed by 50 ug/kg/min, iv for 28 mins measured during clamp 1 by colorimetry (reference value: 8.4 +/- 0.8 mM); type: functional; settings: time 30 min, 0.5 h; outline: as §1
Rattus norvegicus [26] = assay: Insulin sensitizing activity in Sprague-Dawley rat hyperinsulinemic-euglycemic glucose clamp model assessed as basal glucose level during infusion of human insulin at 6000 ug/kg/min, iv for 2 mins followed by 300 ug/kg/min, iv for 28 mins by colorimetry (reference value: 8.1 +/- 0.7 mM); type: functional; settings: time 30 min, 0.5 h; outline: as §1
Rattus norvegicus [27] = assay: Insulin sensitizing activity in Sprague-Dawley rat hyperinsulinemic-euglycemic glucose clamp model assessed as glucose level during infusion of human insulin at 6000 ug/kg/min, iv for 2 mins followed by 300 ug/kg/min, iv for 28 mins measured during clamp 2 by colorimetry (reference value: 8.1 +/- 0.7 mM); type: functional; settings: time 30 min, 0.5 h; outline: as §1
Rattus norvegicus [28] = assay: Insulin sensitizing activity in Sprague-Dawley rat hyperinsulinemic-euglycemic glucose clamp model assessed as basal total insulin level during infusion of human insulin at 1000 ug/kg/min, iv for 2 mins followed by 50 ug/kg/min, iv for 28 mins (reference value: 0.3 +/- 0.1 nM); type: functional; settings: time 30 min, 0.5 h; outline: as §1
[29] = Toxicity in Sprague-Dawley rat assessed as change in blood pressure at 1000 ug/kg, iv for 2 mins followed by 50 ug/kg/min, iv for 28 mins; type: organism-based; settings: in vivo, 1 mg/kg, 0.5 h, time 30 min
Outline: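 Blood pressure was monitored in anesthetized rats during hyperinsulinemic–euglycemic clamps. There was an initial control period, then i.v. drug at 1000 μg kg−1 + 50 μg kg min−1 or 6000 μg kg−1 + 300 μg kg min−1. Heart rate was also recorded.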

[30] = Toxicity in Sprague-Dawley rat assessed as change in blood pressure at 30000 ug/kg, iv for 2 mins followed by 1500 ug/kg/min, iv for 28 mins; type: organism-based; settings: in vivo, 30 mg/kg, 0.5 h, time 30 min
[31] = Volume of distribution at steady state in human at 0.9 to 455.8 mg, iv administered for 3 hrs via infusion by LC-MS/MS analysis; type: ADME, organism-based; settings: in vivo, dose 0.9-455.8 mg
Outline: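 Healthy male volunteers (18–36 years) in a randomized, double-blind, placebo-controlled single ascending-dose study received a 3-h i.v. infusion. Plasma drug levels were measured by protein precipitation then LC-MS/MS (LLOQ 0.005 μm). Non-compartmental pharmacokinetic analysis was used; median (range) across dose levels reported.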

Chain of Mitogen-activated protein kinase 9 (Homo sapiens) (P45984 whole entry, looked up): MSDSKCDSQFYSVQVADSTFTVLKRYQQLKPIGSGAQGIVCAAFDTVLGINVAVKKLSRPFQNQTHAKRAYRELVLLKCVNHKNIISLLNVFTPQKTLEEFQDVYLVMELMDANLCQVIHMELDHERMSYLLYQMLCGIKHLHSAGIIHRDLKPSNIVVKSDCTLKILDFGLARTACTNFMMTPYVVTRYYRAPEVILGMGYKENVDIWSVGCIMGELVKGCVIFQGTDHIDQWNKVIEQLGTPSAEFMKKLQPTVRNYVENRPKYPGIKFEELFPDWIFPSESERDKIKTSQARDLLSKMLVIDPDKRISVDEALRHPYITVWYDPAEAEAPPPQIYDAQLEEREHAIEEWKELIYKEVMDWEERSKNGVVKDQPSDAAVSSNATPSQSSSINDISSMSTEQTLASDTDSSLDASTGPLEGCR
Chain of Protein kinase C zeta type (Homo sapiens) (Q05513 whole entry): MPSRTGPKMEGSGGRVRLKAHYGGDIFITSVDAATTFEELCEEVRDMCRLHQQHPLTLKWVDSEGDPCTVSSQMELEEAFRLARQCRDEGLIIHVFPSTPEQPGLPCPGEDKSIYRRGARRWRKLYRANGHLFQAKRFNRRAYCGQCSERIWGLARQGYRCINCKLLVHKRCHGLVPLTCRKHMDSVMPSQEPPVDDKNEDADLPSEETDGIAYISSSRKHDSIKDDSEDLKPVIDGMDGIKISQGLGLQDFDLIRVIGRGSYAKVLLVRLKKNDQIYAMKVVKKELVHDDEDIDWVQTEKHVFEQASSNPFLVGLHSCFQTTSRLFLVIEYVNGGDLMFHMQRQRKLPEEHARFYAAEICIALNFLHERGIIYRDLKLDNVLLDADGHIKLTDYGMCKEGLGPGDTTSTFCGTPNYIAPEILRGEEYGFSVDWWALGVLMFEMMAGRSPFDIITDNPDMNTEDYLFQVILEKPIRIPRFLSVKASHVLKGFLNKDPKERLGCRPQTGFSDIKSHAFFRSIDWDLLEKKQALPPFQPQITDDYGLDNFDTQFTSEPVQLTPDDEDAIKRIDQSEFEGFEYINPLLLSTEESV
Chain of Serine/threonine-protein kinase BRSK2 (Homo sapiens) (Q8IWQ3 whole entry): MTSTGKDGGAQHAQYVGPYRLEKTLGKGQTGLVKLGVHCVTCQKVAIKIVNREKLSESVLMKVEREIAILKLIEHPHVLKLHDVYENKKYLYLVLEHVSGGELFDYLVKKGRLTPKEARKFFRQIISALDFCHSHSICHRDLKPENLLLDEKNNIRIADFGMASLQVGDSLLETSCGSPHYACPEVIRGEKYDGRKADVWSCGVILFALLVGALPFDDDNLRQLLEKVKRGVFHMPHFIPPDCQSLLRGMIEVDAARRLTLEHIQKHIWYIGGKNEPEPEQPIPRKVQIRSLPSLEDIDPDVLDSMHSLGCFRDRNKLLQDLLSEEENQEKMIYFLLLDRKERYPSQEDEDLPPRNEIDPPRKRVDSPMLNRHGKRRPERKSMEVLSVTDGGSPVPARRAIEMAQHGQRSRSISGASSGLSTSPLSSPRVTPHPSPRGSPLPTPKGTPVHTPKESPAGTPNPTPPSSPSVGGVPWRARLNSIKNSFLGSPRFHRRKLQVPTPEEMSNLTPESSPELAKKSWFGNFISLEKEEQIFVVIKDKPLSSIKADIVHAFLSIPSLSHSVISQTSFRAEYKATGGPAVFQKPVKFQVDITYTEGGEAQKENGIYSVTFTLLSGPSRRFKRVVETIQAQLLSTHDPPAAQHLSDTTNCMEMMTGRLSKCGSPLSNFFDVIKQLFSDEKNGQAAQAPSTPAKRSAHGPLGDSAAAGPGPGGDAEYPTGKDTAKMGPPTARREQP
Chain of Fibroblast growth factor receptor 1 (P11362 whole entry): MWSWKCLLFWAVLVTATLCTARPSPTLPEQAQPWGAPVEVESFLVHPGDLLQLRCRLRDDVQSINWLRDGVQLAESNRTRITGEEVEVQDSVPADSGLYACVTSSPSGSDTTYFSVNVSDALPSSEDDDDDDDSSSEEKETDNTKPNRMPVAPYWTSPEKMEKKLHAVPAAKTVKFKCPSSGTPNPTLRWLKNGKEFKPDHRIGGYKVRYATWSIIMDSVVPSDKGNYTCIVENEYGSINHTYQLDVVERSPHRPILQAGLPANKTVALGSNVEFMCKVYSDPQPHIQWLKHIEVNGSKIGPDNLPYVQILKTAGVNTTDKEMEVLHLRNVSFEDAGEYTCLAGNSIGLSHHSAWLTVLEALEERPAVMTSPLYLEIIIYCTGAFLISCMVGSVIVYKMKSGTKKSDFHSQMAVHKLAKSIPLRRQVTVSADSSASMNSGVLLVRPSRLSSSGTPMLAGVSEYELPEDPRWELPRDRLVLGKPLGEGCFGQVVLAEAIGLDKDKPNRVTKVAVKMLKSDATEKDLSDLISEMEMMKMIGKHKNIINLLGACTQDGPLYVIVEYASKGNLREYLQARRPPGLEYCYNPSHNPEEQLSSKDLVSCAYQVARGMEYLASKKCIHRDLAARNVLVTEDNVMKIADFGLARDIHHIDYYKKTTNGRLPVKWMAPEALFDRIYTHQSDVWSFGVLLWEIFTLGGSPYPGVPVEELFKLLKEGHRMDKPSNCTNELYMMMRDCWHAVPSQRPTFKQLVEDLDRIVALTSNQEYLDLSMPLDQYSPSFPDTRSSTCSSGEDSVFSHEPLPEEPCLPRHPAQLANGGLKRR
Chain of Serine/threonine-protein kinase Chk1 (O14757 whole entry): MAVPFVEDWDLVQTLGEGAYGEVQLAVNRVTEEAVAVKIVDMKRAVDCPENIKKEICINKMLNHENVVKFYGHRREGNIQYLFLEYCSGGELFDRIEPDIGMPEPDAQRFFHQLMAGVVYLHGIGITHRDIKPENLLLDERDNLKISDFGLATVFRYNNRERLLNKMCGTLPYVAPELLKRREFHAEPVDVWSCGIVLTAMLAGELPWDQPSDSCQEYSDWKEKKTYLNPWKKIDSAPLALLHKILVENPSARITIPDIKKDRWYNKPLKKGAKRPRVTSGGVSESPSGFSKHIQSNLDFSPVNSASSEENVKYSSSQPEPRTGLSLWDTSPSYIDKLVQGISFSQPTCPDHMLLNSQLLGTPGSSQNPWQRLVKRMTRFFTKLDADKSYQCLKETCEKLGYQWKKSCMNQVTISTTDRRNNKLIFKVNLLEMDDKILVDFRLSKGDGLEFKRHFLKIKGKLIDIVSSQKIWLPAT
Chain of Homeodomain-interacting protein kinase 3 (Homo sapiens) (Q9H422 whole entry, looked up): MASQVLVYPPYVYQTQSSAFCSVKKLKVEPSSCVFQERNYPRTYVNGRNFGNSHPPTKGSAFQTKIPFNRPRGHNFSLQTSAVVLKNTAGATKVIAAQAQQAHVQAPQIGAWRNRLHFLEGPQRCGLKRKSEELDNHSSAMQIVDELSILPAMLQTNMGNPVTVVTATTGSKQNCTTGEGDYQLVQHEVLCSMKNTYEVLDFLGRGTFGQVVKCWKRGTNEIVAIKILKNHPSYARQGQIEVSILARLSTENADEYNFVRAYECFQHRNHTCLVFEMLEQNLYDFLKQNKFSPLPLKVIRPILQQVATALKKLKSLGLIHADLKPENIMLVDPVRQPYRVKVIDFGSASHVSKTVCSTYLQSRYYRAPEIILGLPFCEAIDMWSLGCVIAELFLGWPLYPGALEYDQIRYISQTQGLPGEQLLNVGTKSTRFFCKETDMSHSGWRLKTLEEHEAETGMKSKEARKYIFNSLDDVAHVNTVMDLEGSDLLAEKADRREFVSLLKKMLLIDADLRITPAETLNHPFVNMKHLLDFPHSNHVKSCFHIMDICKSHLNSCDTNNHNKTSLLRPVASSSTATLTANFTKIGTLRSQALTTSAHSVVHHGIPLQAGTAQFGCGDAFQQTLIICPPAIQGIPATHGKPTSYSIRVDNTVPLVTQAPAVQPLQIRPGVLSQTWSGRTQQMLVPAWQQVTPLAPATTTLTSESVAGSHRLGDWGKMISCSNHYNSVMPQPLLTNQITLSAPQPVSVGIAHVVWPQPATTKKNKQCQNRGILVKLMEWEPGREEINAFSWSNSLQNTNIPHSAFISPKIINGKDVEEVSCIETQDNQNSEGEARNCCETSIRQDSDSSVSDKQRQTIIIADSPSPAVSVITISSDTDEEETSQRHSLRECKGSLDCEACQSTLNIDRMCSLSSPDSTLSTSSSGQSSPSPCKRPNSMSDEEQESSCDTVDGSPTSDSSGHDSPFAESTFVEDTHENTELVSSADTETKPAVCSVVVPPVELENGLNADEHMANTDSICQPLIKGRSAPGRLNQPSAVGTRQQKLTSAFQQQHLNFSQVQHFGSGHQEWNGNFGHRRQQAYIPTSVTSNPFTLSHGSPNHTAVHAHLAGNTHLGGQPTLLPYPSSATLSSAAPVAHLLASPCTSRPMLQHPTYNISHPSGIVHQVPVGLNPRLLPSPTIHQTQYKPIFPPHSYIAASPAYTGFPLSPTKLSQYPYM
Chain of Tyrosine-protein kinase CSK (P41240 whole entry): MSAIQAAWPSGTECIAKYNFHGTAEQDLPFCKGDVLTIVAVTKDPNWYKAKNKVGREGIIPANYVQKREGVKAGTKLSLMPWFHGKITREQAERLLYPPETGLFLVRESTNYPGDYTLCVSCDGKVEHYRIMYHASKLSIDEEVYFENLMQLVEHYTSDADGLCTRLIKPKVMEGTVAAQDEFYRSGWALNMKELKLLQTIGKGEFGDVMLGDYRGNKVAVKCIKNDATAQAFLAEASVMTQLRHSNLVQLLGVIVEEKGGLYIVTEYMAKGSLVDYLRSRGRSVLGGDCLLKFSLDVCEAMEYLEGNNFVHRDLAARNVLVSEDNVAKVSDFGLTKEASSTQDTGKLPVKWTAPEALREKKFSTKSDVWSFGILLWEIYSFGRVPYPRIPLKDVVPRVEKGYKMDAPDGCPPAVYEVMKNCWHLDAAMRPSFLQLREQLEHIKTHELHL

Cc1cc([C@@H](C)Nc2ccccc2C(=O)O)c2nc(N3CCOCC3)cc(=O)n2c1 [AZD-6482]
IC50 [1]: 8 µM | IC50 [2]: 90 µM | IC50 [3]: > 298 µM | IC50 [4]: > 699 µM | IC50 (Focal adhesion kinase 1): > 1000 µM | IC50 [5]: > 1000 µM | IC50 [6]: > 671 µM | IC50 [7]: > 1000 µM | inhibition [8]: 21% | inhibition (Rattus norvegicus [9]): 14% | inhibition (Homo sapiens): -1.6% | inhibition [10]: 11% | inhibition [11]: 11% | inhibition [12]: -0.9% | inhibition [13]: 9% | inhibition [14]: -5.8% | inhibition [15]: 0.2% | inhibition [16]: 3.9% | inhibition [17]: 13% | inhibition [18]: -5.9% | inhibition [19]: 2.5% | inhibition [20]: 7.2% | inhibition [21]: 17% | fraction unbound [22]: 0.1 | Activity (Rattus norvegicus [23]): 38 µmol/min/kg | Activity (Rattus norvegicus [24]): 7.6 mM | Activity (Rattus norvegicus [25]): 7.3 mM | Activity (Rattus norvegicus [26]): 7.7 mM | Activity (Rattus norvegicus [27]): 7.8 mM | Activity (Rattus norvegicus [28]): 0.3 nM | Activity [29]: Non-Toxic | Activity [30]: Non-Toxic | Vd [31]: 48 L
